Drawing on ChEMBL document CHEMBL1148277, “Synthesis and pharmacological evaluation of 3-(3,4-dichlorophenyl)-1-indanamine derivatives as nonselective ligands for biogenic amine transporters” (J Med Chem, 2004), this text covers Ki for eight compounds.

What is called Ki is a measure of affinity in units of concentration, obtained from inhibition or displacement. Read a low Ki as tighter binding.

Assay [1] concerns the target T1, Sodium-dependent dopamine transporter (Rattus norvegicus, UniProt P23977). Briefly: Binding affinity for DA transporter using [125I]RTI-55 in frozen rat caudate membranes. The assay is classed as cell membranes. The procedure, abridged: (§1)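 Rat caudate membranes as stated in the lines. For NET binding, 5 mM KCl and 300 mM NaCl were added. Radioligand was in protease inhibitors (chymostatin, leupeptin, EDTA, EGTA). Ended by filtration over PEI-presoaked GF/B filters; Ki derived.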

The target of assay [2] is T2, Sodium-dependent serotonin transporter (Rattus norvegicus, UniProt P31652). Briefly: (§2) Displacement of [125I]RTI-55 from serotonin transporter of frozen rat caudate membranes. The assay is classed as cell membranes, Membrane. In a few lines:
as §1
Background: Displacement assays read how much labelled ligand stays bound in the presence of the test substance.

The target of assay [3] is T3, Norepinephrine transporter (Rattus norvegicus, UniProt Q9WTR4). Briefly: Reuptake inhibitory activity against NE transporter. The assay is classed as functional.
The target in assay [4] is T1, Sodium-dependent dopamine transporter. The experiment in a line: Reuptake inhibitory activity against dopamine DA transporter.
In assay [5] the target is T2, Sodium-dependent serotonin transporter. The experiment in a line: Reuptake inhibitory activity against Serotonin transporter. The procedure, abridged:
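[³H]5-HT uptake in crude synaptosomes from rat whole brain minus caudate, in Krebs phosphate buffer pH 7.4 with 1 mg/mL ascorbic acid and 50 μM pargyline. Stopped after 30 min by Tris-HCl/NaCl wash buffer and rapid GF/B filtration. Run twice, each in triplicate.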

Assay [6] deals with T3, Norepinephrine transporter. Briefly: Displacement of from norepinephrine transporter of frozen rat caudate membranes. The assay is classed as cell membranes, Membrane. The procedure, abridged: as §1
Assay [7] addresses T2, Sodium-dependent serotonin transporter. The assay is described as §2. The assay is classed as cell membranes, Membrane. The procedure, abridged: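 Rat caudate membranes as stated in the lines. Incubated 18–24 h at 4 °C to equilibrium with radioligand and test drug in 55.2 mM sodium phosphate buffer, pH 7.4, with 1 mg/mL BSA. For NET binding, 5 mM KCl and 300 mM NaCl were added. Radioligand was in protease inhibitors (chymostatin, leupeptin, EDTA, EGTA). Ended by filtration over PEI-presoaked GF/B filters; Ki derived.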
This is another data set of the same source.

Structures are written as SMILES.

T2 sequence (P31652 whole entry): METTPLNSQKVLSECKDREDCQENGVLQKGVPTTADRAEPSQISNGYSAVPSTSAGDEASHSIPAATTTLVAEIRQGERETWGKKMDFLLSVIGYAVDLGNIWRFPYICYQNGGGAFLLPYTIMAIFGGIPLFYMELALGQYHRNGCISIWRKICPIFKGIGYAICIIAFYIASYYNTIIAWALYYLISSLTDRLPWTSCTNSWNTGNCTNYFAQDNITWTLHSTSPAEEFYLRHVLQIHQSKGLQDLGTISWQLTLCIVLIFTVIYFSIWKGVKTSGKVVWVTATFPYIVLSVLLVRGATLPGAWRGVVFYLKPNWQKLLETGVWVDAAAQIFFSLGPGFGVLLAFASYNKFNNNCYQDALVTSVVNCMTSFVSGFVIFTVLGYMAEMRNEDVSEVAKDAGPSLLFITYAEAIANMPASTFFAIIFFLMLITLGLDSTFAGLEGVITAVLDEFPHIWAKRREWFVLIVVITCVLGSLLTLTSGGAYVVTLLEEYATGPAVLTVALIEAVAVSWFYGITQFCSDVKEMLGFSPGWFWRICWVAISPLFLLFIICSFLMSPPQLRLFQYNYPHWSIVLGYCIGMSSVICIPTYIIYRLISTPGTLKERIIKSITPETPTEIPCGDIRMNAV
T3 sequence (Q9WTR4 whole entry): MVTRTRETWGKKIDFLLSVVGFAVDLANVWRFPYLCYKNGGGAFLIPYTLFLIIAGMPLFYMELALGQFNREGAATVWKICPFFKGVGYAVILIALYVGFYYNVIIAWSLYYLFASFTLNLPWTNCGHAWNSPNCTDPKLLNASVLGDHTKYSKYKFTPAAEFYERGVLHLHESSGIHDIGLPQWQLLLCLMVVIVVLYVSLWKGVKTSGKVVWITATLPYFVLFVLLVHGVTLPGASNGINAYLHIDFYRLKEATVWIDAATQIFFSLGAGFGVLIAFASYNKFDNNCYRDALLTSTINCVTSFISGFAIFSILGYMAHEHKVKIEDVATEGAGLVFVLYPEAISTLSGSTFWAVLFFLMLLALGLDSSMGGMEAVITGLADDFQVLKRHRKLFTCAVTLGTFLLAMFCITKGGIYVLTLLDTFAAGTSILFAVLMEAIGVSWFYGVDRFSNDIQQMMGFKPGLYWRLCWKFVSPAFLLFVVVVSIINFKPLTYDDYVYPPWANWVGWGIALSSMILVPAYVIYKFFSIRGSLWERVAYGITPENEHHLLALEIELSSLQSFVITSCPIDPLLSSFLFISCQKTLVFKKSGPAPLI
T1 sequence (P23977 whole entry): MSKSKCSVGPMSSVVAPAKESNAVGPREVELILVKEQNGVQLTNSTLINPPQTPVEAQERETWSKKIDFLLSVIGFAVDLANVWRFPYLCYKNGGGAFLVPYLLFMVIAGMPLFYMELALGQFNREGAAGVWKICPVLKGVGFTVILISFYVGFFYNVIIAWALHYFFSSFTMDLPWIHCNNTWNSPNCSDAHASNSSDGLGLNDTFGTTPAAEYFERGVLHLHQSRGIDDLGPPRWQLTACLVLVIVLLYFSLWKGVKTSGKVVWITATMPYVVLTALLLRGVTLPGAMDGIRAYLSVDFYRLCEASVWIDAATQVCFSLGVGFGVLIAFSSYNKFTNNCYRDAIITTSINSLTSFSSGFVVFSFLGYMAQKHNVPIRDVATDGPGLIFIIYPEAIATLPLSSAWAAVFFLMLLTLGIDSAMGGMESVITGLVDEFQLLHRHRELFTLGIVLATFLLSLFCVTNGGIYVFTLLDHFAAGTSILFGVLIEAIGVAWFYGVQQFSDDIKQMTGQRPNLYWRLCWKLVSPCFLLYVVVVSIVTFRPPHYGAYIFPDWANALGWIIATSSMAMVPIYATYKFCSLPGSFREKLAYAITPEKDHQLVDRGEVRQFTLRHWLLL

As for `CN[C@@H]1C[C@@H](c2ccc(Cl)c(Cl)c2)c2ccc(OC)cc21`, the Ki in assay [1] is 9 nM; in assay [2], 0.7 nM; in assay [3], 34 nM; in assay [4], 12 nM; in assay [5] it was 19 nM; in assay [6] it was 7 nM.

For the compound `CN[C@H]1C[C@H](c2ccc(Cl)c(Cl)c2)c2ccc(OC)cc21`, the Ki is 600 nM in assay [1]; 51 nM in assay [7]; 650 nM in assay [3]; 600 nM in assay [4]; 109 nM in assay [5]; 820 nM in assay [6].

As for `CNC1CC(c2ccc(Cl)c(Cl)c2)c2ccc(OC)cc21` (cis isomer), the Ki in assay [1] worked out at 96 nM; in assay [7], 0.3 nM; in assay [6], 170 nM.

As to `CCN(CC)C1CC(c2ccc(Cl)c(Cl)c2)c2ccc(OC)cc21` (cis isomer), the values for the Ki in assay [1], in assay [2] and in assay [6] were 1310 nM, 26 nM and > 4700 nM, respectively.

For the compound `CNC1CC(c2ccc(Cl)c(Cl)c2)c2ccc(OC)cc21` (trans isomer), the Ki is 12 nM in assay [1], 1.1 nM in assay [2] and 15 nM in assay [6].

Consider `CNC1CC(c2ccc(Cl)c(Cl)c2)c2ccc(O)cc21` (trans isomer), for which the Ki in assay [1] worked out at 11 nM; in assay [2] it was 3 nM; in assay [6], 24 nM.

`CCN(CC)C1CC(c2ccc(Cl)c(Cl)c2)c2ccc(O)cc21` (trans isomer): the Ki was 40 nM in assay [1], 0.7 nM in assay [2] and 1330 nM in assay [6].

Regarding `CCN(CC)C1CC(c2ccc(Cl)c(Cl)c2)c2ccc(OC)cc21` (trans isomer), the Ki in assay [1] worked out at 140 nM; in assay [2], 1.3 nM; in assay [6] it was 1010 nM.
